Experimental data reported in ChEMBL document CHEMBL1125291, “New 8-(trifluoromethyl)-substituted quinolones. The benefits of the 8-fluoro group with reduced phototoxic risk” (1992).
Converted amounts (≈) assume the structure as drawn.

What was measured:
Pseudomonas aeruginosa [1] = assay: Minimum inhibitory concentration (MIC) against gram negative bacteria Pseudomonas aeruginosa UI-18.; type: functional; settings: Pseudomonas aeruginosa; read-out: MIC
Outline: (§1)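 MICs were determined by standard broth microtitration against 11 Gram-positive and Gram-negative organisms, in µg/mL. Values come from duplicate or triplicate experiments and are accurate to ±50%.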

Enterobacter cloacae = assay: Minimum inhibitory concentration (MIC) against gram negative bacteria Enterobacter cloacae MA-2646.; type: functional
Klebsiella pneumoniae = assay: Minimum inhibitory concentration (MIC) against gram negative bacteria Klebsiella pneumoniae MGH-2.; type: functional; settings: Klebsiella pneumoniae; read-out: MIC; outline: as §1
Mus musculus [2] = species on record: Mus musculus; assay: Days of the first positive reaction in […] mice.; type: functional
Outline: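 Phototoxic skin reaction test in depilated female CD-1 mice. A single oral dose (gavage) or subcutaneous dose was given, followed 1 h later by 3 h of UVA exposure (320–400 nm). The regimen was repeated for up to 4 consecutive days, with initial doses of 30, 100 and 300 mg/kg. PTD50 was derived by the probit method. The first day of positive reaction and the no-effect dose were taken from the raw data.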

Escherichia coli [3] = assay: In vivo efficacy in mouse protection test in Escherichia coli Vogel administered by subcutaneous injection.; type: functional; settings: Escherichia coli, sc; read-out: PD50
Outline: (§2)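 Acute lethal systemic infections in female Charles River CD-1 mice. A single dose was given at challenge, orally by gavage or by subcutaneous injection. PD50 (median protective dose, mg/kg) was determined.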

Escherichia coli [4] = assay: In vivo efficacy in mouse protection test in Escherichia coli Vogel dose administered orally by gavage.; type: functional; settings: Escherichia coli, po; read-out: PD50; outline: as §2
Streptococcus pyogenes [5] = assay: In vivo efficacy (orally) against Streptococcus pyogenes C-203 in mouse protection test; type: functional; settings: Streptococcus pyogenes, po; read-out: PD50; outline: as §2
[6] = Minimum inhibitory concentration (MIC) against gram negative bacteria Prot. rettgeri M-1771.; type: functional, Providencia rettgeri; settings: Providencia rettgeri; read-out: MIC; outline: as §1
Mus musculus [7] = assay: Maximum tolerance dose was measured for phototoxic skin reaction by po administration; type: functional
Escherichia coli [8] = assay: Minimum inhibitory concentration (MIC) against gram negative bacteria Escherichia coli H-560.; type: functional; settings: Escherichia coli; read-out: MIC; outline: as §1
Streptococcus pneumoniae [9] = assay: Minimum inhibitory concentration (MIC) against gram positive bacteria Streptococcus pneumoniae SV-1.; type: functional; settings: Streptococcus pneumoniae; read-out: MIC; outline: as §1
Staphylococcus aureus [10] = assay: Minimum inhibitory concentration (MIC) against gram positive bacteria Staphylococcus aureus UC-76.; type: functional; settings: Staphylococcus aureus; read-out: MIC; outline: as §1
Mus musculus [11] = species on record: Mus musculus; assay: Dose which has no effect to induce phototoxic reaction in 50% of mice by probit method.; type: functional
Streptococcus pyogenes [12] = assay: In vivo efficacy (s.c.) against Streptococcus pyogenes C-203 in mouse protection test; type: functional; settings: Streptococcus pyogenes, sc; read-out: PD50; outline: as §2
Staphylococcus aureus [13] = assay: Minimum inhibitory concentration (MIC) against gram positive bacteria Staphylococcus aureus H-228.; type: functional; settings: Staphylococcus aureus; read-out: MIC; outline: as §1
Streptococcus pyogenes [14] = assay: Minimum inhibitory concentration (MIC) against gram positive bacteria Streptococcus pyogenes C-203.; type: functional; settings: Streptococcus pyogenes; read-out: MIC; outline: as §1
Mus musculus [15] = species on record: Mus musculus; assay: Dose required to induce phototoxic reaction in 50% of mice by probit method at different dosage forms.; type: functional
Escherichia coli [16] = assay: Minimum inhibitory concentration (MIC) against gram negative bacteria Escherichia coli Vogel.; type: functional; settings: Escherichia coli; read-out: MIC; outline: as §1
Enterococcus faecalis = assay: Minimum inhibitory concentration (MIC) against gram positive bacteria Streptococcus faecalis MGH-2.; type: functional; settings: Enterococcus faecalis; read-out: MIC; outline: as §1
Mus musculus [17] = species on record: Mus musculus; assay: Number of mice which show positive phototoxic reaction in 5 mice; type: functional
Pseudomonas aeruginosa [18] = assay: In vivo efficacy (orally) against Pseudomonas aeruginosa in mouse protection test; type: functional; settings: Pseudomonas aeruginosa, po; read-out: PD50; outline: as §2
Streptococcus pneumoniae [19] = assay: In vivo efficacy (s.c.) against Streptococcus pneumoniae SV-1 in mouse protection test; type: functional; settings: Streptococcus pneumoniae, sc; read-out: PD50; outline: as §2
Pseudomonas aeruginosa [20] = assay: In vivo efficacy (s.c.) against Pseudomonas aeruginosa in mouse protection test; type: functional; settings: Pseudomonas aeruginosa, sc; read-out: PD50; outline: as §2
Streptococcus pneumoniae [21] = assay: In vivo efficacy (orally) against Streptococcus pneumoniae SV-1 in mouse protection test; type: functional; settings: Streptococcus pneumoniae, po; read-out: PD50; outline: as §2

SMILES | MIC (Pseudomonas aeruginosa [1]) | MIC (Enterobacter cloacae) | MIC (Klebsiella pneumoniae) | Day of first positve reaction (Mus musculus [2]) | ED50 (Escherichia coli [3]) | ED50 (Escherichia coli [4]) | ED50 (Streptococcus pyogenes [5]) | MIC [6] | MTD (Mus musculus [7]) | MIC (Escherichia coli [8]) | MIC (Streptococcus pneumoniae [9]) | MIC (Staphylococcus aureus [10]) | No effect dose (Mus musculus [11]) | ED50 (Streptococcus pyogenes [12]) | MIC (Staphylococcus aureus [13]) | MIC (Streptococcus pyogenes [14]) | PTD50 (Mus musculus [15]) | MIC (Escherichia coli [16]) | MIC (Enterococcus faecalis) | No. of pos rxns (Mus musculus [17]) | other results
CCNCC1CCN(c2cc3c(cc2F)c(=O)c(C(=O)O)cn3C2CC2)C1 (configuration not stated) | 1.6 mg/L (≈ 4.28 µM) | 0.4 mg/L (≈ 1.07 µM) | 0.2 mg/L (≈ 0.536 µM) | 0 | 2.4 mg/kg | 35 mg/kg | 46 mg/kg | 0.8 mg/L (≈ 2.14 µM) | 100 mg/kg | 0.05 mg/L (≈ 0.134 µM) | 0.2 mg/L (≈ 0.536 µM) | 0.013 mg/L (≈ 0.0348 µM) | 100 mg/kg | 4.5 mg/kg | 0.4 mg/L (≈ 1.07 µM) | 0.05 mg/L (≈ 0.134 µM) | >100 mg/kg | 0.2 mg/L (≈ 0.536 µM) | 0.2 mg/L (≈ 0.536 µM) | 0 | –
NC1CCN(c2c(F)cc3c(=O)c(C(=O)O)cn(C4CC4)c3c2C(F)(F)F)C1 (configuration not stated) | 1.6 mg/L (≈ 4.01 µM) | 0.05 mg/L (≈ 0.125 µM) | 0.2 mg/L (≈ 0.501 µM) | 0 | 1.4 mg/kg | 2.9 mg/kg | 32 mg/kg | 0.4 mg/L (≈ 1 µM) | 300 mg/kg | 0.025 mg/L (≈ 0.0626 µM) | 0.4 mg/L (≈ 1 µM) | 0.05 mg/L (≈ 0.125 µM) | 300 mg/kg | 26 mg/kg | 0.1 mg/L (≈ 0.25 µM) | 0.4 mg/L (≈ 1 µM) | >300 mg/kg | 0.05 mg/L (≈ 0.125 µM) | 0.4 mg/L (≈ 1 µM) | 0 | ED50 (Pseudomonas aeruginosa [18]): 53 mg/kg; ED50 (Streptococcus pneumoniae [19]): 26 mg/kg; ED50 (Pseudomonas aeruginosa [20]): 23 mg/kg; ED50 (Streptococcus pneumoniae [21]): 25 mg/kg
C[C@@H]1CN(c2cc3c(cc2F)c(=O)c(C(=O)O)cn3C2CC2)CCN1 | 0.4 mg/L (≈ 1.16 µM) | 0.025 mg/L (≈ 0.0724 µM) | 0.05 mg/L (≈ 0.145 µM) | 0 | 0.4 mg/kg | 1.2 mg/kg | 39 mg/kg | 0.1 mg/L (≈ 0.29 µM) | 100 mg/kg | 0.025 mg/L (≈ 0.0724 µM) | 0.2 mg/L (≈ 0.579 µM) | 0.1 mg/L (≈ 0.29 µM) | 100 mg/kg | 12 mg/kg | 0.4 mg/L (≈ 1.16 µM) | 0.2 mg/L (≈ 0.579 µM) | >100 mg/kg | 0.025 mg/L (≈ 0.0724 µM) | 0.4 mg/L (≈ 1.16 µM) | 1 | –
NC1CCN(c2c(F)cc3c(=O)c(C(=O)O)cn(C4CC4)c3c2C(F)(F)F)CC1 | 3.1 mg/L (≈ 7.5 µM) | 0.2 mg/L (≈ 0.484 µM) | 0.4 mg/L (≈ 0.968 µM) | 0 | 4.5 mg/kg | 12.5 mg/kg | – | 0.8 mg/L (≈ 1.94 µM) | 100 mg/kg | 0.2 mg/L (≈ 0.484 µM) | 0.2 mg/L (≈ 0.484 µM) | 0.05 mg/L (≈ 0.121 µM) | 100 mg/kg | – | 0.1 mg/L (≈ 0.242 µM) | 0.1 mg/L (≈ 0.242 µM) | >100 mg/kg | 0.2 mg/L (≈ 0.484 µM) | 0.2 mg/L (≈ 0.484 µM) | 0 | –
C[C@@H]1CN(c2c(F)cc3c(=O)c(C(=O)O)cn(C4CC4)c3c2C(F)(F)F)CCN1 | 3.1 mg/L (≈ 7.5 µM) | 0.2 mg/L (≈ 0.484 µM) | 0.4 mg/L (≈ 0.968 µM) | 0 | 1.4 mg/kg | 1.6 mg/kg | 23 mg/kg | 0.8 mg/L (≈ 1.94 µM) | 100 mg/kg | 0.05 mg/L (≈ 0.121 µM) | 0.8 mg/L (≈ 1.94 µM) | 0.2 mg/L (≈ 0.484 µM) | 100 mg/kg | 21 mg/kg | 0.4 mg/L (≈ 0.968 µM) | 0.8 mg/L (≈ 1.94 µM) | >100 mg/kg | 0.1 mg/L (≈ 0.242 µM) | 0.8 mg/L (≈ 1.94 µM) | 0 | –
CC1(CN)CCN(c2cc3c(cc2F)c(=O)c(C(=O)O)cn3C2CC2)C1 (configuration not stated) | 1.6 mg/L (≈ 4.45 µM) | 0.05 mg/L (≈ 0.139 µM) | 0.2 mg/L (≈ 0.556 µM) | 0 | 1.7 mg/kg | 26 mg/kg | – | 0.4 mg/L (≈ 1.11 µM) | 100 mg/kg | 0.025 mg/L (≈ 0.0696 µM) | 0.003 mg/L (≈ 0.00835 µM) | 0.013 mg/L (≈ 0.0362 µM) | 100 mg/kg | – | 0.1 mg/L (≈ 0.278 µM) | 0.003 mg/L (≈ 0.00835 µM) | >100 mg/kg | 0.025 mg/L (≈ 0.0696 µM) | 0.05 mg/L (≈ 0.139 µM) | 0 | ED50 (Streptococcus pneumoniae [19]): 0.45 mg/kg; ED50 (Streptococcus pneumoniae [21]): 12 mg/kg
